Assay results reported in ChEMBL document CHEMBL2021854, “2-Aminopyrimidine based 4-aminoquinoline anti-plasmodial agents. Synthesis, biological activity, structure-activity relationship and mode of action studies” (Eur J Med Chem, 2012).

Test system: Vaccinia virus
Test: Antiviral activity against Vaccinia virus infected in HEL cells assessed as inhibition of virus-induced cytopathogenicity after 4 days
Format: functional, organism-based
Details: Orthopoxvirus vaccinia, 96 h
In short: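 Confluent HEL or HeLa monolayers infected with 100 CCID50 of virus in the presence of varying compound concentrations.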

Compound | EC50
CCOC(=O)c1c(C)nc(NCCNc2ccnc3cc(Cl)ccc23)nc1-c1ccccc1 | > 4 µM
CCOC(=O)c1c(C)nc(NCCCNc2ccnc3cc(Cl)ccc23)nc1-c1ccccc1 | > 100 µM
CCOC(=O)c1c(C)nc(NCCCCNc2ccnc3cc(Cl)ccc23)nc1-c1ccccc1 | > 100 µM
CCOC(=O)c1c(C)nc(NCCCNc2ccnc3cc(Cl)ccc23)nc1C | > 100 µM
CCOC(=O)c1c(C)nc(NCCCCNc2ccnc3cc(Cl)ccc23)nc1C | > 100 µM
Cc1nc(NCCCNc2ccnc3cc(Cl)ccc23)nc(-c2cccc([N+](=O)[O-])c2)c1C(=O)OC(C)C | > 4 µM
Cc1nc(NCCNc2ccnc3cc(Cl)ccc23)nc(-c2ccccc2[N+](=O)[O-])c1C(=O)OC(C)C | > 20 µM
Cc1nc(NCCCCNc2ccnc3cc(Cl)ccc23)nc(-c2ccccc2[N+](=O)[O-])c1C(=O)OC(C)C | > 4 µM
Nc1nc2c(ncn2COCCO)c(=O)[nH]1 [ACYCLOVIR] | > 250 µM
Nc1nc(O)c2ncn(COC(CO)CO)c2n1 [GANCICLOVIR] | > 100 µM
